Activity calls are given as the source filed them. The rule behind the calls is not given here.
Key:
Escherichia coli [1] = assay: Growth inhibition of Escherichia coli CC104 expressing rdxA after 16 hrs relative to Escherichia coli with pBSK; assay type: functional, organism-based
Method in brief: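 E. coli CC104 carrying pGS950 (expresses H. pylori rdxA) or empty pBSK was grown in 2% glucose minimal (MinA) liquid medium with drug at 0, 5, 10 or 15 µg/ml. Turbidity at 660 nm was read at 16 h in triplicate cultures, normalized to the no-drug control, and expressed as percent growth inhibition (mean and standard deviation).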

[2] = molecular target: T1, Pyruvate-flavodoxin oxidoreductase (Campylobacter jejuni subsp. jejuni) (UniProt Q0P8E1); assay: Activity of PFOR in Campylobacter jejuni at anaerobic condition
T1 sequence (whole entry): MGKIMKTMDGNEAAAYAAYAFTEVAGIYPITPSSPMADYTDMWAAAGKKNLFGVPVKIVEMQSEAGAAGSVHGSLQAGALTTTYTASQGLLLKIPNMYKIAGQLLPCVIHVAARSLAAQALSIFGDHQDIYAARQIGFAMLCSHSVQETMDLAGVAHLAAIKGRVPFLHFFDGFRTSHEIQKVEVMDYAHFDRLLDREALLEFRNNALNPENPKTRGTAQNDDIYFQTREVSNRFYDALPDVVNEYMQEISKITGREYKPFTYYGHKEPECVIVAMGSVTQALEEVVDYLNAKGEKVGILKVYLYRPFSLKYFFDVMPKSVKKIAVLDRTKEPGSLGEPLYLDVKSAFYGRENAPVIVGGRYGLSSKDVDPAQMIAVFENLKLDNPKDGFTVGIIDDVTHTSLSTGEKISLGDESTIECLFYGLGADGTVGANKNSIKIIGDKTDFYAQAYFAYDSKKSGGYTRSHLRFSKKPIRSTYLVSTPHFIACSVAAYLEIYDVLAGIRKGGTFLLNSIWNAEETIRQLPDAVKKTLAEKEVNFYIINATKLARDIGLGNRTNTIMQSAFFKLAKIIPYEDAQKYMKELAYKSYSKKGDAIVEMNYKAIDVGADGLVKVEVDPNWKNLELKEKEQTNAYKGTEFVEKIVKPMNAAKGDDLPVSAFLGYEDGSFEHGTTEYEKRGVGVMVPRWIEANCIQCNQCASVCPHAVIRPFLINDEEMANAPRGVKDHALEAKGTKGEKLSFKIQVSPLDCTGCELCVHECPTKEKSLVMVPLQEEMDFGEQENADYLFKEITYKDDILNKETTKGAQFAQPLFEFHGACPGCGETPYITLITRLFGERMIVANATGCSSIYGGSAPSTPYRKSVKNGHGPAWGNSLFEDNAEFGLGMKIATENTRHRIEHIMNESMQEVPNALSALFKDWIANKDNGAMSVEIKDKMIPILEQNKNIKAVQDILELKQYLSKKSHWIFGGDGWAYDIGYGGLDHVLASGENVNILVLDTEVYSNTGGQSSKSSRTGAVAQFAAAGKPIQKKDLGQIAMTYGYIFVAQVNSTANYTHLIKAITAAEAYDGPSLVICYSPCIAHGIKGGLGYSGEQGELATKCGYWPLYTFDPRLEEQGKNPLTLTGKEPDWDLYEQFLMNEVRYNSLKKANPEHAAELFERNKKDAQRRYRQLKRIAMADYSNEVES
Method in brief: (§1)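 Cell-free extracts, high-speed supernatant after sonication (parasites: sonication or glass homogenizer). PFOR assayed anaerobically at 25°C in 100 mM potassium phosphate pH 7.4 with 10 mM pyruvate, 0.18 mM CoA, 1 mM MgCl2 and 5 µM TPP. Acceptor was 5 mM benzyl viologen (546 nm) or NTZ (decrease at 418 nm). Enzyme added last. Triplicate means, per mg Bradford protein.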

Entamoeba histolytica [3] = assay: Activity of PFOR in Entamoeba histolytica at anaerobic condition; method in brief: as §1
Helicobacter pylori = assay: Activity of PFOR in Helicobacter pylori at anaerobic condition; method in brief: as §1
Clostridioides difficile = assay: Activity of PFOR in Clostridium difficile at anaerobic condition; method in brief: as §1
Giardia duodenalis = assay: Activity of PFOR in Giardia intestinalis at anaerobic condition; method in brief: as §1
Trichomonas vaginalis = assay: Activity of PFOR in Trichomonas vaginalis at anaerobic condition; method in brief: as §1
[4] = molecular target: T2, Pyruvate-flavodoxin oxidoreductase (Clostridium perfringens (strain SM101 / Type A)) (UniProt Q0SRB6); assay: Activity of PFOR in Clostridium perfringens at anaerobic condition; method in brief: as §1
T2 sequence (whole entry): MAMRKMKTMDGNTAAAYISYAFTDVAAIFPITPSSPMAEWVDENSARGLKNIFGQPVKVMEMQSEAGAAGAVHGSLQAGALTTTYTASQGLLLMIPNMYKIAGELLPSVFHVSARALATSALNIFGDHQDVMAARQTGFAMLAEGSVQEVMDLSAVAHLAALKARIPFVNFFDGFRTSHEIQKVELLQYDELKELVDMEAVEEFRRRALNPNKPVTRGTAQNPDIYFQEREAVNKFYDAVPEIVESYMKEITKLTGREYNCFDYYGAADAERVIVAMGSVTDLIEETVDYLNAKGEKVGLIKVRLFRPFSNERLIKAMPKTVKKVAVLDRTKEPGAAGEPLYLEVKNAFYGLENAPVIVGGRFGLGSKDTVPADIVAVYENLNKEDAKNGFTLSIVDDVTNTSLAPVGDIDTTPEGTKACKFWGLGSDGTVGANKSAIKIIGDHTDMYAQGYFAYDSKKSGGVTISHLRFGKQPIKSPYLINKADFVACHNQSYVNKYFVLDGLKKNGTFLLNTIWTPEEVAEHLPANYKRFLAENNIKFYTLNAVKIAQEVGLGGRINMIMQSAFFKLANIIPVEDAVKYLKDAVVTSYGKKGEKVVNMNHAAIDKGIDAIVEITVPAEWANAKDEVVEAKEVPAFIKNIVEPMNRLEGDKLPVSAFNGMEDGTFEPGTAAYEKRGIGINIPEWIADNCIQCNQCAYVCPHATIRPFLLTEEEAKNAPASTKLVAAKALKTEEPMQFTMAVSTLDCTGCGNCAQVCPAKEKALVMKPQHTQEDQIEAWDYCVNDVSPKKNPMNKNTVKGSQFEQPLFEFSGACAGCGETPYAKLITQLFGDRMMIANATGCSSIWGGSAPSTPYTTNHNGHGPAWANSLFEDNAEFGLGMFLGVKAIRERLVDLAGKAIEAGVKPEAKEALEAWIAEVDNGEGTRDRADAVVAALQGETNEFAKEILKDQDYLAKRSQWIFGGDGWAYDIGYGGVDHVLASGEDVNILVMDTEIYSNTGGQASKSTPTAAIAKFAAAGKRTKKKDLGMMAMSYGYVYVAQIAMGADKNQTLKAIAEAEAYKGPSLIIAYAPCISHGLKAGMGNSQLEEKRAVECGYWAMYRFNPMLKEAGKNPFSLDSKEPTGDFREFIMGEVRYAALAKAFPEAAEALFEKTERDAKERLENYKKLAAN

Escherichia coli [5] = assay: Growth inhibition of Escherichia coli CC104 expressing rdxA gene after 16 hrs; assay type: functional
Method in brief: (§2)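 E. coli CC104 carrying pGS950 (H. pylori rdxA) or empty pBSK, grown in 2% glucose MinA liquid medium with drug at 0, 5, 10 or 15 µg/ml. Turbidity at 660 nm read at 16 h in triplicate and expressed as a percentage of the no-drug control.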

[6] = Inhibition of PFOR Trichomonas vaginalis
Method in brief: (§3)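 PFOR in extracts or partly purified enzyme, standard anaerobic assay at 25°C with excess benzyl viologen (5 mM). Initial velocities of BV reduction at 546 nm measured at each NTZ level (0 to 264 µM). Plotted as 1/V against inhibitor concentration to derive Ki. Triplicate.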

Escherichia coli [7] = assay: Growth inhibition of Escherichia coli; assay type: functional
Escherichia coli [8] = assay: Growth inhibition of Escherichia coli pBSK after 16 hrs; assay type: functional; method in brief: as §2
[9] = Inhibition of PFOR Entamoeba histolytica; method in brief: as §3
[10] = Inhibition of PFOR Helicobacter pylori; method in brief: as §3
[11] = molecular target: T3, Pyruvate-flavodoxin oxidoreductase (Campylobacter jejuni subsp. jejuni, UniProt Q0P8E1); assay: Inhibition of PFOR Campylobacter jejuni; method in brief: as §3
T3 sequence (Q0P8E1 whole entry): T1 sequence (whole entry)

Entamoeba histolytica [12] = assay: Inhibition of Entamoeba histolytica PFOR cloned in Escherichia coli assessed as [14C]pyruvate decarboxylation by BV assay
Escherichia coli [13] = assay: Inhibition of Escherichia coli JVQ2 PDH at 20 uM

Structure (SMILES) | Activity (Escherichia coli [1]) | Activity [2] [nmol/mg/min] | Activity (Entamoeba histolytica [3]) [nmol/mg/min] | Activity (Helicobacter pylori) [nmol/mg/min] | Activity (Clostridioides difficile) [nmol/mg/min] | Activity (Giardia duodenalis) [nmol/mg/min] | Activity (Trichomonas vaginalis) [nmol/mg/min] | Activity [4] [nmol/mg/min] | Inhibition (Escherichia coli [5]) [%] | Ki [6] [µM] | MIC (Escherichia coli [7]) [µg/mL] | Inhibition (Escherichia coli [8]) [%] | Ki [9] [µM] | Ki [10] [µM] | Ki [11] [µM] | Activity (Entamoeba histolytica [12]) | inhibition (Escherichia coli [13]) [%] | Km (Giardia duodenalis) [µM]
Cc1ncc([N+](=O)[O-])n1CCO | Active | – | – | – | – | – | – | – | – | – | – | – | – | – | – | – | – | –
c1ccc(C[n+]2ccc(-c3cc[n+](Cc4ccccc4)cc3)cc2)cc1 | – | 115 | 742 | 127 | 106 | 62.5 | 52.5 | 225 | – | – | – | – | – | – | – | – | – | –
CC(=O)Oc1ccccc1C(=O)Nc1ncc([N+](=O)[O-])s1 [NITAZOXANIDE] | – | 20 | 19 | 8.5 | 18.8 | 41.5 | – | 56.5 | 35 | 2.2 | > 32 | 35 | 10 | 4.5 | 10.5 | Active | 22 | 44
